Screens (PubChem)
A selection: hits, their analogues and other compounds. The true share with any hit is near 1.5%.
CHT block: inhibitors of human choline transporter CHT; Q9GZV3; CHT-expressing cells, membrane potential dye, choline response; stronger effect = lower value; B-score at 10 µM; actives 0.86% (n = 310,000); AID 488975;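 active = B-score over 3 SD under the library average, and starting fluorescence ratio not unusually high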;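 also: choline stimulus applied at its EC90 after an EC20 pre-addition; B-score computed on integrated fluorescence ratio after choline addition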
Target sequence (Q9GZV3 whole entry, looked up): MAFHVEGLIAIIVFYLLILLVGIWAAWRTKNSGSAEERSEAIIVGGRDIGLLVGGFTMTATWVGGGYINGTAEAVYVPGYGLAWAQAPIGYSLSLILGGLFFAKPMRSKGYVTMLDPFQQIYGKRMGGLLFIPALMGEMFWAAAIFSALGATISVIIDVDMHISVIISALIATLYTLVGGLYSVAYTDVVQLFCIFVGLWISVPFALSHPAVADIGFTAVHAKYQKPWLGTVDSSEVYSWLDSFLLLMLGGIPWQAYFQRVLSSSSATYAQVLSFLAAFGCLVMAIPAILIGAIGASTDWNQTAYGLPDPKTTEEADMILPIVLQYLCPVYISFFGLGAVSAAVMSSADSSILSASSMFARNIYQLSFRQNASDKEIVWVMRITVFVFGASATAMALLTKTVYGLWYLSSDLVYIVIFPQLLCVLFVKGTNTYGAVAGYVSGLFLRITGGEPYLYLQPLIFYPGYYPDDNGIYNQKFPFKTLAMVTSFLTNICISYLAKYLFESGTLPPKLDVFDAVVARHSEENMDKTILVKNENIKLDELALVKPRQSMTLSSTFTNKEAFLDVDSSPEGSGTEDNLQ
VLA-4 inh: inhibition in a human VLA-4 binding assay; actives 0.2% (n = 330,000); VLA-4 expressing cells, ligand binding flow cytometry; inhibition, % (about 7 µM as worked out from the volumes in the protocol); in the data active = inhibition above about 50%
T cell modulator: T cell immune modulators affecting CD8 T cell-vesicle binding; 2C CD8+ T cell-vesicle binding, flow cytometry; stronger effect = lower value; response (vesicle binding), % at 7 µM; actives 0.068% (n = 330,000);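 active = response, share of CD8 T cells binding vesicles, and their 90th percentile fluorescence all below set limits, cut at about 80% in these data, passing the limit was not always enough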;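 also: values below 100% mean blocked vesicle binding to the CD8+ T cells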
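incubation = binding step 1.5 h, 37 °C, antibody labelling 20 min, ice | test system = 2C mouse CD8+ T cells | read-out basis = percent CD8+ FL2 mean versus row control | controls = Peptide-free naked vesicles (low) and QL9 vesicles with 0.7% DMSO vehicle (high) | detection = flow cytometry of vesicle-bound cells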
CHT PAM: allosterically activates the human high affinity choline transporter; Q9GZV3; CHT-expressing cells, membrane potential dye, choline EC20; stronger effect = higher value; LV-AA mutant CHT in HEK293 cells; B-score at 10 µM; actives 0.49% (n = 310,000); AID 488977;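 active = initial fluorescence not abnormally high and integrated response B-score, plate-corrected, over 3 SD above library mean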
CHT inh conf: confirmation of human choline transporter CHT inhibitors; shares compounds with CHT block; CHT-expressing cells, choline membrane potential dye; LV-to-AA substituted CHT, HEK293 cells; CHT activity remaining % of control (stronger effect = lower value), % at 10 µM; actives 70% (n = 2,400); AID 493221;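 active = choline transporter activity left, mean of duplicates at 10 µM, below buffer-only control mean minus 3 SD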;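 also: depolarization triggered by choline at its EC90 following an EC20 pre-addition; 0% = hemicholinium-3 full block and 100% = buffer-only control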
HEK293 MPD ctr: CHT inhibitor counter-screen hit in parental HEK293 cells; shares compounds with CHT block; actives 4% (n = 2,400); membrane potential dye, choline response; active = decrease or increase beyond buffer ±3SD; membrane potential ratio readout (active if shifted either direction beyond buffer ±3SD; no single direction) at 10 µM;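 also: parental cells lack the transporter so any hit is non-specific; ratio is peak minus trough fluorescence over baseline after EC90 choline challenge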
Numbers without * were called inactive; i = inactive; · = no result given.

SMILES	CHT block	VLA-4 inh	T cell modulator	CHT PAM	CHT inh conf	HEK293 MPD ctr
CNc1nc2c(C)cccn2c(=O)c1C=NCc1ccccc1	i	8	196	i	·	·
CCc1ccccc1NC(=O)CNC(=O)CSC(=S)N1CCCC1	·	8	370	·	·	·
N=c1c(C(=O)NC2CCCC2)cc2c(=O)n3ccccc3nc2n1Cc1ccccc1	i	20	596	i	·	·
CCC(C)n1c(=N)c(C#N)cc2c(=O)n3cc(C)ccc3nc21 (centres undefined)	i	8	488	i	·	·
CCCc1cc2c(=O)c(-c3cscn3)c(C(=O)OCC)oc2cc1O	-5.8*	11	134	i	28%*	i
COc1cc(Br)ccc1NC(=O)c1ccccc1-c1ccccc1C(=O)O	-5.4*	0	360	i	i	i
COC(=O)C1=C(C)N(Cc2ccccc2)C(=NCc2cccc(C(F)(F)F)c2)N[C@H]1c1cccc(F)c1	i	·	·	i	·	·
O=C(Cn1cc2c(n1)CCCCC2)Nc1ccccc1Br	i	12	562	i	·	·
Cc1ccccc1OCCC(=O)OCC(=O)c1c(N)n(CC(C)C)c(=O)n(C)c1=O	-6.6*	5	204	i	58%*	i
CCN(CC)c1cc(C)c2cc(NC(=O)c3ccccc3F)ccc2n1	i	15	149	i	·	·
S=c1nc(-c2cc(Cl)cc(Cl)c2)[nH][nH]1	-5.8*	1	374	i	32%*	i
O=C(N/N=C/c1ccsc1)c1c[nH]c2ccccc12	-7*	6	186	i	69%*	i
C#CCOc1ccccc1CNC1CCN(Cc2ccccc2)CC1	i	-4	153	i	·	·
N#Cc1nc(Cc2cccc3ccccc23)oc1N1CCOCC1	-5.3*	4	462	i	59%*	i
Cc1cccc(C(=O)NC(=S)NNC(=O)Cc2ccccc2)c1	-6.7*	-5	168	i	52%*	i
C=CCN(CC=C)S(=O)(=O)c1ccc2nc(NC(=O)C(C)C)sc2c1	-7.3*	27	221	i	43%*	i
CSCC[C@H](NC(=O)[C@@H]1Cc2ccccc2CN1)C(=O)NC[C@H]1CC[C@H](C(=O)O)CC1	i	14	192	i	·	·
CC(C)Oc1ccc(/C=N/NC(=O)C(CSCc2ccccc2)NC(=O)c2ccc([N+](=O)[O-])cc2)cc1 (centres undefined)	-5.5*	13	158	i	i	i
CSc1ccccc1C(=O)N(C)Cc1ccccc1	i	1	i	i	·	·
COc1ccc(OC)c(NC(=O)NNS(=O)(=O)c2ccc(C)cc2C)c1	i	-12	359	i	·	·
CNc1cc(Cl)nc(SC)n1	-12*	3	539	i	-0.4%*	i
CN(C)S(=O)(=O)N1CCN(c2ccc([N+](=O)[O-])c(N3CCCCC3)c2)CC1	i	-9	410	i	·	·
COc1ccc(C(=O)NC(C)CCn2cccn2)cc1OC1CCN(C(C)C)CC1 (centres undefined)	-9.8*	-11	174	i	13%*	i
CC(C)CCNC(=S)Nc1ccc([N+](=O)[O-])cc1	-8.7*	-3	223	i	23%*	i
Cc1cc(C)c[n+](CC(=O)c2ccc(C)c([N+](=O)[O-])c2)c1	i	-1	148	i	·	·
SMILES	CHT block	VLA-4 inh	T cell modulator	CHT PAM	CHT inh conf	HEK293 MPD ctr
O=C(C1CCN(S(=O)(=O)c2ccccc2F)CC1)N1CCc2ccccc2C1	i	13	136	i	·	·
C/C(=N\NC(=O)c1ccoc1C)c1cccc2ccccc12	-7.6*	27	209	i	i	i
O=C(Nc1cccc(S(=O)(=O)N2CCCCCC2)c1)C1CC(=O)N(c2ccc3c(c2)OCCO3)C1 (centres undefined)	i	4	i	i	·	·
CCN1CCCC1CNC(=O)C(=O)NCc1ccccc1 (centres undefined)	i	11	478	i	·	·
COc1ccc(-n2c(SCC(=O)NCC3CCCO3)nc3ccccc32)cc1 (centres undefined)	-5.5*	10	188	i	i	i
Cc1c(CCOC(=O)C23CC4(C)CC(C)(CC(C)(C4)C2)C3)sc[n+]1CC(=O)c1ccccc1	i	2	202	i	·	·
O=C(NC1CCCCC1)c1ccc(OC2CCN(Cc3ccccn3)CC2)cc1	-13*	10	354	i	-6.3%*	i
CS(=O)(=O)Nc1ccccc1C(=O)NCCSc1ccccc1	-6.5*	6	705	i	71%*	i
CC1CCC2(CC1)NC(=O)N(CC(=O)c1cn(CCC#N)c3ccccc13)C2=O (centres undefined)	i	4	330	i	·	·
CC(C)(C)NCC(O)Cn1cc(C=O)c2ccccc21 (centres undefined)	-5.7*	2	359	i	50%*	i
CCOC(=O)c1c(NC(=O)CSc2nnc(-c3cccc(C)c3)n2CC)sc(C(C)=O)c1C	i	-5	252	i	·	·
CS(=O)(=O)c1ccc(NC(=O)c2ccc3c(c2)S(=O)(=O)N=C2CCCCCN23)cc1	i	-11	i	i	·	·
Cc1cccnc1NC(=O)c1ccc(Cl)c(S(=O)(=O)N2CCCCC2)c1	i	-5	319	i	·	·
COc1cc2c(cc1OC)-c1cc(NC3CCCCCCC3)nc(=O)n1CC2	-7.6*	-3	190	i	27%*	i
Cc1cccc2c(=O)cc(C)n(Cc3ccccc3)c12	i	12	324	i	·	·
O=C(Nc1cccc(S(=O)(=O)NC2=NCCCCC2)c1)C1COc2ccccc2O1 (centres undefined)	i	-4	i	i	·	·
COc1cccc(CN2CCCC(C(=O)c3ccc4c(c3)OCO4)C2)c1OC (centres undefined)	-12*	-223	118	i	i	i
CCCCCc1cc(=O)oc2c(C(CCN3CCCCC3)c3cc(OC)c(OC)c(OC)c3)c(OC)cc(OC)c12 (centres undefined)	-6.1*	5	288	i	51%*	i
COc1cccc(N2CCN(c3ncnc4c3[nH]c3ccc(F)cc34)CC2C)c1 (centres undefined)	-7*	-19	142	i	63%*	i
O=C(CCC(=O)N1CCN(c2ccccc2F)CC1)N1CCN(c2ccccc2)CC1	i	7	157	i	·	·
